Results collected from several papers.
Target: Cytochrome P450 2D6 (CYP2D6, Homo sapiens, UniProt P10635)
Observed: enzyme activity
Action: inhibitor

| SMILES | test | system | conditions | IC50 |
| --- | --- | --- | --- | --- |
| Cc1coc([C@H]2C[C@H]3[C@@H](CF)SC(N)=N[C@@]3(c3ccc(F)cc3F)CO2)n1 |  | human, liver microsomes | pH 7.4 | > 30000 nM |
| Nc1nc(N)c2nc(C(=O)NCc3ccccc3)cnc2n1 | luciferase |  |  | 204 nM |
| C[C@H]1CN(c2n[nH]c3nc(N[C@H]4CC[C@H](NS(=O)(=O)CCC(F)(F)F)CC4)ncc23)CCO1 |  |  |  | > 100000 nM |
| Cc1coc([C@H]2C[C@H]3[C@@H](C)SC(N)=N[C@@]3(c3ccc(F)cc3F)CO2)n1 |  | human, liver microsomes | pH 7.4 | > 30000 nM |
| O=c1c(O)c(-c2ccc(O)c(O)c2)oc2cc(O)cc(O)c12 | fluorescence |  | pH 7.4 | 650 nM |
| Nc1nc(N)c2nc(CNc3cccc4ccccc34)cnc2n1 | luciferase |  |  | 832 nM |
| C=CC(=O)Nc1cc(Nc2nccc(Nc3cc(Cl)c(F)cc3C(C)(C)O)n2)c(OC)cc1N1CC[C@@H](N(C)C)C1 |  | human, liver microsomes |  | 6300 nM |
| COc1ccc2c(Cc3ccccc3F)c3[n+](cc2c1OC)CCc1cc2c(cc1-3)OCO2 |  |  |  | 200 nM |
| N#C[C@H](C[C@@H]1CCCNC1=O)NC(=O)[C@H](CC1CC1)NC(=O)c1cc2cccc(Cl)c2[nH]1 |  | human, liver microsomes |  | 50700 nM |
| COc1ccc2cc3[n+](cc2c1OC)CCc1cc2c(cc1-3)OCO2 |  |  |  | 600 nM |
| Nc1nc(N)c2nc(C(=O)NCc3cccc(C(F)(F)F)c3)cnc2n1 | luciferase |  |  | 251 nM |
| Fc1ccc(Nc2c(-c3ccccn3)nc3ccc(C4CC4)cn23)cc1 |  |  |  | 1500 nM |
